# Publication PMC3308013 (Journal of Immunology (Baltimore, Md. : 1950), 2011)
# Where no end group is shown, it is not given here.
# Target: H-2 Db (Mus musculus, UniProt P01899)
# Assay: MHC peptide binding competition assay, purified H-2 Db
# Summary of the method: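 Peptides radiolabelled by chloramine T; 1–10 nM label co-incubated at room temperature for 2 d with 1 μM to 1 nM purified H-2 Db, 1–3 μM human β2-microglobulin and protease inhibitors. Complexes captured on 28-14-8s Ab-coated plates; bound cpm counted. Test peptide at six concentrations over a 100,000-fold range, ≥3 independent assays; IC50 = concentration giving 50% inhibition of label binding.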
# Chain of H-2 Db (P01899 25-362): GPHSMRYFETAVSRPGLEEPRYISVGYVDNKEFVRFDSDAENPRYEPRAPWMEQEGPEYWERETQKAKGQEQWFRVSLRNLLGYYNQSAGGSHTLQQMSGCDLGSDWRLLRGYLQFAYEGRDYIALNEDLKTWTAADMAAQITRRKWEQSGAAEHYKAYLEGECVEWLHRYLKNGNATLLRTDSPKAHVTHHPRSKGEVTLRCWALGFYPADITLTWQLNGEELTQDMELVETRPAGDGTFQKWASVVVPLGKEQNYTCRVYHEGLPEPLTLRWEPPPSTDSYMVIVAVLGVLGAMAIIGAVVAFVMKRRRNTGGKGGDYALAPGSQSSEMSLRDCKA
# Chain of H-2 Db (P61769 21-119, further chain): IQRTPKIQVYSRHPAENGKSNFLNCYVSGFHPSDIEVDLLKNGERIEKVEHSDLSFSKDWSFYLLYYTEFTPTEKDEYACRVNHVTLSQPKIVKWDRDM
row,Sequence,IC50
1,LAVVLWSLL [LAVVLWSLL],2780 nM
2,YSVENVGLL [YSVENVGLL],1.9 nM
3,WMKMNQTLL [WMKMNQTLL],131 nM
4,FLPRLGTEL [FLPRLGTEL],3050 nM
5,SARMLGDVM [SARMLGDVM],9210 nM
6,AVCINNTFL [AVCINNTFL],450 nM
7,GAMRAVVPI [GAMRAVVPI],499 nM
8,YQPLLSNTL [YQPLLSNTL],5150 nM
9,FAFVNAAHA [FAFVNAAHA],4.9 nM
10,AAIENYVRF [AAIENYVRF],38 nM
11,FGLLNYALV [FGLLNYALV],1 nM

# Target: H-2 Kb (Mus musculus, UniProt P01901)
# Sequence (P01901 22-369): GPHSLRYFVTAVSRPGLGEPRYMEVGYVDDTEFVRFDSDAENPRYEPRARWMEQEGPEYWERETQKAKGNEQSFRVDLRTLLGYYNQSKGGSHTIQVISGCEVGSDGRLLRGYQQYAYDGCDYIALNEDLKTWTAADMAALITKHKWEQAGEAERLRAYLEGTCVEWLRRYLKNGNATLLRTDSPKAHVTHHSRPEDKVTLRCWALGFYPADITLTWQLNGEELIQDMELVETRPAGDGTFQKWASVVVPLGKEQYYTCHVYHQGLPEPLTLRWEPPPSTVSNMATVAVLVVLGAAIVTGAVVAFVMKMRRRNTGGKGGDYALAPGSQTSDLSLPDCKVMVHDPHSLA
# Sequence (P61769 21-119 partner): as the sequence (P61769 21-119, further chain) above
# Assay: MHC peptide binding competition assay, purified H-2 Kb
row,Sequence,IC50
1,GAINFINL [GAINFINL],6.2 nM
2,SFYRFLFA [SFYRFLFA],64 nM
3,LGYAYINS [LGYAYINS],10 nM
4,YRFLFAFL [YRFLFAFL],5.4 nM
5,INNTFLHL [INNTFLHL],2 nM
6,QTFDFGRL [QTFDFGRL],2.1 nM
